Measurements published in ChEMBL document CHEMBL1129071, “Probes for narcotic receptor-mediated phenomena. 21. Novel derivatives of 3-(1,2,3,4,5,11-hexahydro-3-methyl-2,6-methano-6H-azocino[4,5-b]indol- 6-yl)-phenols with improved delta opioid receptor selectivity” (J Med Chem, 1996).

Legend:
[1] = molecular target: Delta-type opioid receptor (Mus musculus) (UniProt P32300); assay: Agonistic activity towards Opioid receptor delta 1 was determined by evaluating the inhibitory activity towards electrically stimulated mouse vas deferens; assay type: functional, tissue-based; details: concentration not given here
Procedure, shortened: (§1)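 Electrically stimulated smooth muscle bioassay. Guinea pig ileum longitudinal muscle-myenteric plexus strips come from male Hartley guinea pigs (250–500 g); vas deferens from male ICR mice (25–40 g). Tissues sit in 37 °C oxygenated Krebs bicarbonate (Mg-free for MVD) at 1 g tension (0.5 g MVD). Stimulation is 0.1 Hz, 0.4 ms pulses (2 ms MVD), supramaximal voltage.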

[2] = Relative affinity for […] opioid receptors
[3] = molecular target: T1, Mu-type opioid receptor (Rattus norvegicus, UniProt P33535); assay: Inhibition of [3H]- DAMGO binding to Rat brain Opioid receptor mu 1
Procedure, shortened: (§2)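 Rat brain membranes labeled with [3H]DAMGO (1–3 nM), incubated 4 h at 25 °C in 50 mM Tris-HCl pH 7.4 with protease inhibitor cocktail. Nonspecific binding defined by 20 µM levallorphan. Displacement uses 8–10 test concentrations, run twice, diluted in 10 mM Tris pH 7.4 with 1 mg/mL BSA from 1 mM stocks containing 10% DMSO. IC50 and slope factor from curve fitting.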

[4] = molecular target: Mu-type opioid receptor (Cavia porcellus, UniProt P97266); assay: Agonistic activity for Opioid receptor mu 1 as inhibitory activity towards electrically stimulated guinea pig ileum; assay type: functional, tissue-based; procedure, shortened: as §1
[5] = molecular target: Delta-type opioid receptor (Mus musculus, UniProt P32300); assay: Agonistic activity towards Opioid receptor delta 1 as inhibitory activity towards electrically stimulated mouse vas deferens; assay type: functional, tissue-based; procedure, shortened: as §1
[6] = molecular target: Kappa-type opioid receptor (Cavia porcellus, UniProt P41144); assay: Inhibition of [3H]- U69,593 binding to Guinea pig Opioid receptor kappa 1
[7] = molecular target: Delta-type opioid receptor (Rattus norvegicus, UniProt P33533); assay: Inhibition of [3H]- DADLE binding to Rat brain Opioid receptor delta 1
[8] = Relative affinity for mouse vas deferens (delta receptor) and guinea pig ileum (mu receptor); assay type: tissue-based
Procedure, shortened: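 GPI/MVD IC50 ratio from the electrically stimulated guinea pig ileum and mouse vas deferens bioassays. Both tissues are stimulated at 0.1 Hz and supramaximal voltage, with cumulative agonist dosing.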

[9] = molecular target: T1, Mu-type opioid receptor; assay: Compound was evaluated for Inhibition of Radio Ligand binding of [3H]- DAMGO at Rat brain Opioid receptor mu 1 binding site; procedure, shortened: as §2
[10] = molecular target: Mu-type opioid receptor (Cavia porcellus) (UniProt P97266); assay: Agonistic activity (30 uM) towards mu opioid receptor was determined by evaluating the inhibitory activity towards electrically stimulated guinea pig ileum; assay type: functional, tissue-based; procedure, shortened: as §1
Sequence of Mu-type opioid receptor (Cavia porcellus) (P97266 whole entry): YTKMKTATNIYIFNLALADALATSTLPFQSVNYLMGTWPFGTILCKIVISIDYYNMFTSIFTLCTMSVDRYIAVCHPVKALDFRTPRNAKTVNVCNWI

Sequence of Delta-type opioid receptor (Rattus norvegicus, UniProt P33533) (P33533 whole entry): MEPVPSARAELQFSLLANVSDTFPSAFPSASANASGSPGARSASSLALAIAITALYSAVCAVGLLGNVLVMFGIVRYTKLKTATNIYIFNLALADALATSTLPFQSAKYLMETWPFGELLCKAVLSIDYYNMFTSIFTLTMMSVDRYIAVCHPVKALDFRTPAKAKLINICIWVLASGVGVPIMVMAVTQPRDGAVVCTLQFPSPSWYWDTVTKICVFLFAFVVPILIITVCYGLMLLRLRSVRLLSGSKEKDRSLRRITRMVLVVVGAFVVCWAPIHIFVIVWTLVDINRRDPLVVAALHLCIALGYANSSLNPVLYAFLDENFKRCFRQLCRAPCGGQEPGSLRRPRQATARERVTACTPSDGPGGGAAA
Sequence of Delta-type opioid receptor (Mus musculus, UniProt P32300) (P32300 whole entry): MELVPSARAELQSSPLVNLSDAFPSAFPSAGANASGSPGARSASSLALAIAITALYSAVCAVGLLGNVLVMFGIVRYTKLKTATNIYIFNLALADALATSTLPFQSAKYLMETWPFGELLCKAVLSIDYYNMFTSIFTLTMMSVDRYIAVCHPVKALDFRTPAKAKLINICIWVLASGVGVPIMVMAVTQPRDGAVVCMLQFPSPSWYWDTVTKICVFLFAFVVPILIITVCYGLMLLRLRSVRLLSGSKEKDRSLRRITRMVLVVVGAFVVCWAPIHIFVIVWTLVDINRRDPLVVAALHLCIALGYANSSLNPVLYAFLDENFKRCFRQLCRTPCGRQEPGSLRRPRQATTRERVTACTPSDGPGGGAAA
Sequence of Mu-type opioid receptor (Cavia porcellus, UniProt P97266) (P97266 whole entry): as the sequence (P97266 whole entry) above
T1 sequence (P33535 whole entry): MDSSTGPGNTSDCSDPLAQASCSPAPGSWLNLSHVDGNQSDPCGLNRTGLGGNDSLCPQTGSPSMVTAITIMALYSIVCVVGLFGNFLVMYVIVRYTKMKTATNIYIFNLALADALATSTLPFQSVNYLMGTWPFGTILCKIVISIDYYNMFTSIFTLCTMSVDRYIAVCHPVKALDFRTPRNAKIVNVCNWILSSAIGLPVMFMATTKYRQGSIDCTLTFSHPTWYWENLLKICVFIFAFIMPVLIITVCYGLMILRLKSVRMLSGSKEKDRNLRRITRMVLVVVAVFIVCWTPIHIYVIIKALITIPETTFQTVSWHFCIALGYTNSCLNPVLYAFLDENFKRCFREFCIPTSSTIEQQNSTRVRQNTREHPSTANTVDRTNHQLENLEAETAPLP
Sequence of Kappa-type opioid receptor (P41144 whole entry): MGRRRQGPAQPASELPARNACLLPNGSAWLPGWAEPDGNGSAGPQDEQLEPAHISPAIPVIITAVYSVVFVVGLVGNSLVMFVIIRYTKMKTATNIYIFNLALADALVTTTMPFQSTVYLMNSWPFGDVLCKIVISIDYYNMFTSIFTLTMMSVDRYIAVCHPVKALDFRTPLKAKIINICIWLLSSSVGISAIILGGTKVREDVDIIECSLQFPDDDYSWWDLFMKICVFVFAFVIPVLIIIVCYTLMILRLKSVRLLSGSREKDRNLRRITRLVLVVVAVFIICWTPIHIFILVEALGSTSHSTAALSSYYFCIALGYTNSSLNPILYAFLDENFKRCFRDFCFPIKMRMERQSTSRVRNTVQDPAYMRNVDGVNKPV
Sequence of Delta-type opioid receptor (Mus musculus) (P32300 whole entry): as the sequence (P32300 whole entry) above

Structure (SMILES)	Ratio [2]	IC50 [3] [nM]	IC50 [4] [nM]	IC50 [5] [nM]	IC50 [6] [nM]	IC50 [7] [nM]	Ratio [8]	also measured
COc1ccc2[nH]c3c(c2c1)C1(c2cccc(O)c2)CCN(C)C(C3)C1 (stereo in doubt; (-)-11) [listing 1 of 2 here]	17.4	–	–	–	–	–	–	inhibition [1]: 0%
COc1cccc2c3c([nH]c12)CC1CC3(c2cccc(O)c2)CCN1C (single isomer, unassigned; (-)) [listing 1 of 2 here]	–	29.4	2890	165	1770	4.4	–	–
COc1ccc2c3c([nH]c2c1)CC1CC3(c2cccc(O)c2)CCN1C (racemic)	> 159	48.4	862	118	> 1000	6.3	7.3	–
CC(C)C[C@@H](NC(=O)[C@H](Cc1ccccc1)NC(=O)CNC(=O)[C@@H](C)NC(=O)[C@@H](N)Cc1ccc(O)cc1)C(=O)O [DADLE]	–	–	–	–	4400	–	–	–
COc1cccc2c3c([nH]c12)CC1CC3(c2cccc(O)c2)CCN1C (racemic) [listing 1 of 2 here]	455	–	–	–	–	–	7.2	–
COc1ccc2[nH]c3c(c2c1)C1(c2cccc(O)c2)CCN(C)C(C3)C1 (racemic) [listing 1 of 2 here]	11.1	–	–	–	–	–	1.5	–
C=CCN1C[C@H](C)N([C@H](c2ccc(C(=O)N(CC)CC)cc2)c2cccc(OC)c2)C[C@H]1C [SNC-80]	–	2470	5460	–	> 1000	–	–	–
CN1CCC2(c3ccccc3)CC1Cc1[nH]c3ccccc3c12 (racemic)	5.08	–	–	–	> 10000	1970	–	–
CN1CCC2(c3cccc(O)c3)CC(=O)CC1C2 (racemic)	2.81	–	–	–	–	–	–	–
CN1CCC2(c3cccc(O)c3)CC(=O)CC1C2 (stereo not given)	4.46	–	–	–	–	–	–	–
CN1CC[C@]2(c3cccc(O)c3)C[C@H]1Cc1[nH]c3ccccc3c12	–	–	2350	393	–	5.6	6	IC50 [9]: 14.2 nM
COc1ccc2[nH]c3c(c2c1)C1(c2cccc(O)c2)CCN(C)C(C3)C1 (stereo in doubt; (-)-11) [listing 2 of 2 here]	–	474	25900	–	> 2500	144	–	–
COc1cccc2c3c([nH]c12)CC1CC3(c2cccc(O)c2)CCN1C (single isomer, unassigned; (-)) [listing 2 of 2 here]	402	–	–	–	–	–	17.5	–
COc1ccc2[nH]c3c(c2c1)C1(c2cccc(O)c2)CCN(C)C(C3)C1 (racemic) [listing 2 of 2 here]	–	24.2	6770	4370	> 1000	90.1	–	–
COc1ccc2c3c([nH]c2c1)C[C@@H]1C[C@@]3(c2cccc(O)c2)CCN1C	314	66.4	–	49	1160	3.7	> 612	inhibition [10]: 38%
COc1cccc2c3c([nH]c12)CC1CC3(c2cccc(O)c2)CCN1C (racemic) [listing 2 of 2 here]	–	28.8	1950	270	3960	8.7	–	–
